Active and inactive are the calls of the source. The calls are words filed in the database; no cut-off is given here.
Assays:
[1] = system: Human immunodeficiency virus 1; assay: Antiviral activity against HIV1 NL4.3 infected in human TZM-bl cells incubated for 30 mins prior to infection measured after 48 hrs by luciferase assay; assay type: functional, organism-based; settings: Human immunodeficiency virus 1, NL4.3, TZM-bl
Procedure, shortened: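 TZM-bl cells (10 000/well, 10⁵ cells/mL in medium with 30 μg/mL DEAE dextran) preincubated 30 min at 37 °C, 5% CO₂ with serial compound dilutions; 200 TCID₅₀ HIV-1 WT or mutant virus added, luciferase read after 48 h. Triplicate wells, ≥2 independent experiments; % inhibition vs untreated controls, EC₅₀ by nonlinear regression.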

[2] = Cytotoxicity against human TZM-bl cells assessed as reduction in cell viability after 2 days by WST-1 assay; assay type: cell-based
Procedure, shortened: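 10 000 TZM-bl cells cultured 48 h with serial compound dilutions; WST-1 added and absorbance at 450 nm read after 90 min. Three replicate wells, ≥2 independent experiments; % viability vs untreated controls, CC₅₀ by nonlinear regression.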

[3] = system: Human immunodeficiency virus 1; assay: Antiviral activity against HIV1 NL4.3 expressing reverse transcriptase V90I mutant infected in human TZM-bl cells incubated for 30 mins prior to infection measured after 48 hrs by luciferase assay; assay type: functional, organism-based; settings: Human immunodeficiency virus 1, NL4.3, TZM-bl
Procedure, shortened: (§1)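 TZM-bl cells (10,000/well at 10⁵ cells/mL, medium with 30 μg/mL DEAE dextran) preincubated 30 min at 37 °C, 5% CO₂ with serial compound dilutions. Then 200 TCID₅₀ mutant HIV-1 added per well. After 48 h, luciferase read. Triplicate wells, at least two independent experiments. % inhibition versus untreated controls fitted by nonlinear regression to give EC₅₀.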

[4] = biological target: Human immunodeficiency virus type 1 reverse transcriptase (Human immunodeficiency virus 1, UniProt Q72547); assay: Inhibition of recombinant HIV1 His-tagged p66/p51 reverse transcriptase expressed in Escherichia coli assessed as reduction in [3H]dTTP incorporation using poly(rA)-oligo(dT) (12 to 18 bp) as template/primer incubated for 20 mins by scintillation counting method
[5] = system: Human immunodeficiency virus 1; assay: Antiviral activity against HIV1 NL4.3 expressing reverse transcriptase E138K mutant infected in human TZM-bl cells incubated for 30 mins prior to infection measured after 48 hrs by luciferase assay; assay type: functional, organism-based; settings: Human immunodeficiency virus 1, NL4.3, TZM-bl; procedure, shortened: as §1
[6] = Effective permeability of compound at pH 4.2 after 5 hrs by PAMPA; assay type: ADME; settings: read-out: Peff
Procedure, shortened: (§2)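 Filter coated with 1% w/v phosphatidylcholine in dodecane; acceptor 50% DMSO in phosphate buffer. 5 h at room temperature with gentle shaking; LC-UV at 280 nm on both sides; Pe calculated in cm/s. Three plates on different days.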

Liver microsome = assay: Metabolic stability in liver microsomes (unknown origin) assessed as parent compound remaining; assay type: ADME; settings: human
[7] = system: Human immunodeficiency virus 1; assay: Antiviral activity against HIV1 NL4.3 expressing reverse transcriptase L100I mutant infected in human TZM-bl cells incubated for 30 mins prior to infection measured after 48 hrs by luciferase assay; assay type: functional, organism-based; settings: Human immunodeficiency virus 1, NL4.3, TZM-bl; procedure, shortened: as §1
[8] = system: Human immunodeficiency virus 1; assay: Antiviral activity against HIV1 NL4.3 expressing reverse transcriptase Y181C mutant infected in human TZM-bl cells incubated for 30 mins prior to infection measured after 48 hrs by luciferase assay; assay type: functional, organism-based; settings: Human immunodeficiency virus 1, NL4.3, TZM-bl; procedure, shortened: as §1
[9] = system: Human immunodeficiency virus 1; assay: Antiviral activity against HIV1 NL4.3 expressing reverse transcriptase K101E mutant infected in human TZM-bl cells incubated for 30 mins prior to infection measured after 48 hrs by luciferase assay; assay type: functional, organism-based; settings: Human immunodeficiency virus 1, NL4.3, TZM-bl; procedure, shortened: as §1
[10] = Effective permeability of compound at pH 7.4 after 5 hrs by PAMPA; assay type: ADME; settings: read-out: Peff; procedure, shortened: as §2
[11] = system: Human immunodeficiency virus 1; assay: Antiviral activity against HIV1 NL4.3 expressing reverse transcriptase K103N mutant infected in human TZM-bl cells incubated for 30 mins prior to infection measured after 48 hrs by luciferase assay; assay type: functional, organism-based; settings: Human immunodeficiency virus 1, NL4.3, TZM-bl; procedure, shortened: as §1
[12] = system: Human immunodeficiency virus 1; assay: Antiviral activity against HIV1 NL4.3 infected in human TZM-bl cells using compound gel formulation incubated for 30 mins prior to infection measured after 48 hrs by luciferase assay; assay type: functional, organism-based; settings: Human immunodeficiency virus 1, NL4.3, TZM-bl
Procedure, shortened: (§3)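 Gel formulation tested by the free-drug TZM-bl procedure alongside free drug in solution and blank gel: 10 000 cells with 30 μg/mL DEAE dextran, 30 min preincubation at 37 °C, 200 TCID₅₀ virus, luciferase after 48 h. Each concentration in triplicate; EC₅₀ from % inhibition vs untreated controls by nonlinear regression.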

[13] = system: Human immunodeficiency virus 1; assay: Antiviral activity against HIV1 NL4.3 infected in human TZM-bl cells using compound gel formulation incubated for 72 hrs by luciferase based transwell assay; assay type: functional, organism-based; settings: Human immunodeficiency virus 1, NL4.3, TZM-bl
Procedure, shortened: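 Transwell format, gel reformulated without β-cyclodextrins. TZM-bl cells (4 × 10⁴/apical chamber, 3 μm pore) cultured overnight. 60 TCID₅₀ NL4.3 added apically with gel at 50%, final drug 5000–0.5 nM (tenfold steps); medium in basal compartment. Blank gel used for virus titration. Luciferase read-out; triplicates.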

[14] = Chemical stability in pH 4.2 solution assessed as drug recovery using compound gel formulation incubated for 1 month at room temperature under dark condition; assay type: physicochemical; settings: pH 4.2 solution (compound gel formulation), read-out: Drug recovery
Procedure, shortened: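 Gel at pH 4.2 (vaginal formulation) with final drug concentration 17 μM stored 1 month at room temperature without light; drug recovery measured, with viscosity and pH monitored.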

[15] = Selectivity index, ratio of CC50 for human TZM-bl cells to EC50 for HIV1 NL4.3 infected in human TZM-bl cells; assay type: toxicity, cell-based; settings: read-out: Ratio CC50/EC50
Procedure, shortened: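 SI = CC50/EC50 in TZM-bl cells. EC50: 10 000 cells (10⁵/mL, 30 μg/mL DEAE dextran) preincubated 30 min at 37 °C with serial compound dilutions, then infected with 200 TCID50 virus; luciferase read at 48 h. CC50: 10 000 cells given serial dilutions for 48 h; WST-1 absorbance at 450 nm after 90 min. Triplicates, ≥2 experiments; nonlinear regression.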

[16] = system: Human immunodeficiency virus 1; assay: Antiviral activity against HIV1 NL4.3 infected in human TZM-bl cells using compound gel formulation stored at room temperature in dark for 1 month incubated for 30 mins with cells prior to infection measured after 48 hrs by luciferase assay; assay type: functional, organism-based; procedure, shortened: as §3
[17] = Cytotoxicity against human TZM-bl cells assessed as reduction in cell viability at 5% gel formulation of compound after 2 days by WST-1 assay; assay type: cell-based; settings: 48 h
[18] = system: Human immunodeficiency virus 1; assay: Antiviral activity against HIV1 NL4.3 expressing reverse transcriptase V106A mutant infected in human TZM-bl cells incubated for 30 mins prior to infection measured after 48 hrs by luciferase assay; assay type: functional, organism-based; settings: Human immunodeficiency virus 1, NL4.3, TZM-bl; procedure, shortened: as §1

SMILES | EC50 [1] [nM] | CC50 at 48 h [2] [nM] | EC50 [5] [nM] | EC50 [8] [nM] | EC50 [9] [nM] | EC50 [11] [nM] | EC50 [18] [nM] | also measured
Cc1cc(C)c(Nc2ccnc(Nc3ccc(C#N)cc3)n2)c(C)c1 [DAPIVIRINE] | 1.3 | 3400 | – | – | – | – | – | –
Cc1c(Cc2c(Cl)cccc2Cl)nc(N(C)Cc2ccc([N+](=O)[O-])cc2)[nH]c1=O | 8.6 | 19500 | 35 | 201 | 51 | 367 | – | EC50 [3]: 13 nM; IC50 [4]: 7.85 nM; Papp at 5 h [6]: 1.9 ×10⁻⁶ cm/s; Stability (Liver microsome): 99%; EC50 [7]: 220 nM; Papp at 5 h [10]: 10.9 ×10⁻⁶ cm/s
COc1ccc(CN(C)c2nc(C(C)c3c(F)cccc3F)c(C)c(=O)[nH]2)cc1 (centres undefined) | 3.3 | 88800 | 17 | 80 | 31 | 102 | – | EC50 [12]: 2.3 nM; EC50 [3]: 8.7 nM; EC50 [13]: 30 nM; Papp at 5 h [6]: 3.78 ×10⁻⁶ cm/s; Stability (Liver microsome): 99%; EC50 [7]: 84 nM; remaining at 730.5 h [14]: 100%; selectivity ratio [15]: > 10000; Activity [16]: Active; Activity [17]: Toxic; Papp at 5 h [10]: 5.54 ×10⁻⁶ cm/s
Cc1c(C(C)c2c(Cl)cccc2Cl)nc(N(C)Cc2ccc([N+](=O)[O-])cc2)[nH]c1=O (centres undefined) | 104 | > 50000 | – | – | – | – | – | –
Cc1c(Cc2c(Cl)cccc2Cl)nc(N(C)Cc2ccc(N3CCNCC3)cc2)[nH]c1=O | 110 | 20700 | – | – | – | – | – | –
COc1ccc(CN(C)c2nc(C(C)c3c(F)cccc3F)cc(=O)[nH]2)cc1 (centres undefined) | 2.6 | 48100 | 9.1 | 94 | 17 | 34 | 0.87 | –
Cc1c(C(C)c2c(F)cccc2F)nc(N(C)Cc2n[nH]c3ccccc23)[nH]c1=O (centres undefined) | 329 | > 100000 | 950 | > 10000 | > 10000 | > 10000 | – | EC50 [3]: 687 nM; EC50 [7]: > 10000 nM
Cc1c(Cc2c(Cl)cccc2Cl)nc(N(C)Cc2ccc(N3CCN(C)CC3)cc2)[nH]c1=O | 94 | 3200 | 274 | 704 | > 1000 | 792 | 18 | Papp at 5 h [6]: 0.58 ×10⁻⁶ cm/s; Stability (Liver microsome): 99%; Papp at 5 h [10]: 1.37 ×10⁻⁶ cm/s
COc1ccc(CN(C)c2nc(C(C)c3c(Cl)cccc3Cl)c(C)c(=O)[nH]2)cc1 (centres undefined) | 12 | > 100000 | – | 209 | – | – | 10 | IC50 [4]: 17 nM
C[C@H](Cn1cnc2c(N)ncnc21)OCP(=O)(O)O [TENOFOVIR ANHYDROUS] | – | – | – | – | – | – | – | EC50 [13]: 3000 nM
COc1ccc(CN(C)c2nc(Cc3c(Cl)cccc3Cl)c(C)c(=O)[nH]2)cc1 | 15 | 17900 | – | 680 | – | – | 10 | IC50 [4]: 5 nM
Cc1c(C(C)c2c(F)cccc2F)nc(N(C)Cc2ccc([N+](=O)[O-])cc2)[nH]c1=O (centres undefined) | 10 | > 50000 | 65 | 814 | 134 | 518 | – | EC50 [3]: 30 nM; EC50 [7]: 1500 nM
COc1ccc(C2CC2CSc2nc(C(C)c3c(F)cccc3F)c(C)c(=O)[nH]2)cc1 (centres undefined) | 93 | 31100 | 246 | 1610 | 450 | 549 | 56 | –
Cc1c(C(C)c2c(F)cccc2F)nc(N(C)Cc2ccc(N3CCN(C)CC3)cc2)[nH]c1=O (centres undefined) | 7.9 | 26200 | 42 | 331 | 138 | 2460 | – | EC50 [3]: 22 nM; EC50 [7]: 1570 nM
Cc1c(C(C)c2c(Cl)cccc2Cl)nc(N(C)Cc2ccc(N3CCNCC3)cc2)[nH]c1=O (centres undefined) | 102 | 13200 | – | – | – | – | – | –
Cc1c(Cc2c(Cl)cccc2Cl)nc(N(C)Cc2ccc(N3CCOCC3)cc2)[nH]c1=O | 657 | 9900 | – | – | – | – | – | IC50 [4]: 90 nM; Stability (Liver microsome): 99%; Papp at 5 h [10]: 21.9 ×10⁻⁶ cm/s
Cc1c(C(C)c2c(Cl)cccc2Cl)nc(N(C)Cc2ccc(N3CCOCC3)cc2)[nH]c1=O (centres undefined) | 86 | 38400 | 256 | 1290 | 942 | 1500 | 15 | –
Cc1c(C(C)c2c(Cl)cccc2Cl)nc(N(C)Cc2ccc(N3CCN(C)CC3)cc2)[nH]c1=O (centres undefined) | 29 | > 10000 | 103 | 627 | 294 | 1040 | 6.3 | Stability (Liver microsome): 99%; Papp at 5 h [10]: 0.91 ×10⁻⁶ cm/s
Cc1c(Cc2c(Cl)cccc2Cl)nc(N(C)Cc2ccc(N3CCN(C(=O)OC(C)(C)C)CC3)cc2)[nH]c1=O | 2930 | 2590 | – | – | – | – | – | –

— ChEMBL document CHEMBL3784955, “Development and in Vitro Evaluation of a Microbicide Gel Formulation for a Novel Non-Nucleoside Reverse Transcriptase Inhibitor Belonging to the N-Dihydroalkyloxybenzyloxopyrimidines (N-DABOs) Family” (J Med Chem, 2016)
